Experimental findings from ChEMBL document CHEMBL1142686, “CoMFA, synthesis, and pharmacological evaluation of (E)-3-(2-carboxy-2-arylvinyl)-4,6-dichloro-1H-indole-2-carboxylic acids: 3-[2-(3-aminophenyl)-2-carboxyvinyl]-4,6-dichloro-1H-indole-2-carboxylic acid, a potent selective glycine-site NMDA receptor antagonist” (J Med Chem, 2005) are described below.

One assay has as its target Glutamate NMDA receptor. Briefly: Antagonist activity of compound against rat N-methyl-D-aspartate glutamate receptor using 11 nM [3H]glycine. The assay is classed as functional.
Broadly, the IC50 is the midpoint of a concentration-inhibition curve. Higher therefore signals a need for much substance. In turn, `O=C(O)/C(=C/c1c(C(=O)O)[nH]c2cc(Cl)cc(Cl)c12)c1ccccc1Cl` yielded an IC50 of 212 nM. Same read-out and setting: to `O=C(O)/C(=C/c1c(C(=O)O)[nH]c2cc(Cl)cc(Cl)c12)c1cccs1` belongs 9 nM; to `O=C(O)/C(=C/c1c(C(=O)O)[nH]c2cc(Cl)cc(Cl)c12)c1ccncc1`, 151 nM; to `Cc1ccc(/C(=C\c2c(C(=O)O)[nH]c3cc(Cl)cc(Cl)c23)C(=O)O)cc1`, 105 nM. Still for that read-out and setting: then `O=C(O)/C(=C\c1c(C(=O)O)[nH]c2cc(Cl)cc(Cl)c12)c1ccccc1`, with 157 nM.

For the molecule `CNC(=O)/C(=C/c1c(C(=O)O)[nH]c2cc(Cl)cc(Cl)c12)c1ccccc1`, inhibition was half-maximal at 50 nM (IC50). Compared with the last molecule, the IC50 is about 3.1-fold lower. As for `O=C(O)/C(=C/c1c(C(=O)O)[nH]c2cc(Cl)cc(Cl)c12)c1cccc(NC(=O)c2ccccc2)c1`, the IC50 stood at 512 nM.

For the molecule `O=C(O)/C(=C/c1c(C(=O)O)[nH]c2cc(Cl)cc(Cl)c12)c1ccc(Cl)cc1Cl`, the IC50 came out at 116 nM. The same measure, in the same setting: to `O=C(O)/C(=C/c1c(C(=O)O)[nH]c2cc(Cl)cc(Cl)c12)c1ccc(Br)cc1` belongs 29 nM.

`CN(C)c1cccc(/C(=C\c2c(C(=O)O)[nH]c3cc(Cl)cc(Cl)c23)C(=O)O)c1` displayed an IC50 of 225 nM. On the same count and under the same terms, then `O=C(O)/C(=C/c1c(C(=O)O)[nH]c2cc(Cl)cc(Cl)c12)c1ccc(Cl)cc1`, with 65 nM. As for `O=C(O)/C(=C/c1c(C(=O)O)[nH]c2cc(Cl)cc(Cl)c12)c1cccc2ccccc12`, the IC50 came to 145 nM. Same read-out and setting: to `COc1cccc(/C(=C\c2c(C(=O)O)[nH]c3cc(Cl)cc(Cl)c23)C(=O)O)c1` belongs 117 nM; to `O=C(O)/C(=C/c1c(C(=O)O)[nH]c2cc(Cl)cc(Cl)c12)c1ccoc1`, 21 nM; to `NC(=O)/C(=C/c1c(C(=O)O)[nH]c2cc(Cl)cc(Cl)c12)c1ccccc1`, 20 nM. Still for that read-out and setting: then `O=C(O)c1[nH]c2cc(Cl)cc(Cl)c2c1/C=C/C(=O)N1CCCCC1`, with 38 nM; and `O=C(O)/C(=C/c1c(C(=O)O)[nH]c2cc(Cl)cc(Cl)c12)c1ccc(F)cc1`, with 35.5 nM; and `O=C(O)/C(=C/c1c(C(=O)O)[nH]c2cc(Cl)cc(Cl)c12)c1ccccn1`, with 1020 nM.

The next assay addresses Glutamate NMDA receptor. Briefly: Binding affinity against strychnine-insensitive glycine sites of rat N-methyl-D-aspartate glutamate receptor using [3H]glycine. It counts as protein-complex assay. An outline of the steps:
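Strychnine-insensitive [3H]glycine binding to washed, Triton-treated rat cortical/hippocampal membranes. Triplicates with strychnine and 400 µg protein in 50 mM HEPES-KOH pH 7.4, 30 min at 4 °C. Ended by centrifugation; pellets counted by scintillation; nonspecific binding taken in 0.1 mM D-serine. IC50 = concentration halving specific binding, mean of two or more experiments, fitted by logistic nonlinear regression.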
The Ki is a measure of affinity in units of concentration, obtained from inhibition or displacement. The low end stands for a stronger hold on the target, the high end for a looser hold on the target. In turn, `Nc1cccc(/C(=C/c2c(C(=O)O)[nH]c3cc(Cl)cc(Cl)c23)C(=O)O)c1` registered a Ki of 553 nM. That is a sub-micromolar value.
